Test results published in PubChem BioAssay AID624467 (The Scripps Research Institute Molecular Screening Center, 2012).
Among all 360,000 compounds or so, about 3,600 (1%) were called active. The sample holds actives, similar compounds and a random draw of the others, so the mix is not that of the screen.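 The calls were made as follows: active = activation above the mean activation of all test compounds in the run plus 3 SD (cut at about 38% in these data); inactive = the rest.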

target: Trace amine-associated receptor 1 (Homo sapiens) (UniProt Q96RJ0); assay: human TAAR1 agonists, primary screen, Fluo-8 calcium fluorescence, CHO RD-HGA16 cells (AID 624467); conditions: CHO RD-HGA16 TAAR1, Fluo-8 calcium fluorescence; at 3 µM; stronger effect = higher value; vehicle wells 0%, saturating PEA agonist 100%
In short: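 Test system: RD-HGA16 (CHO) cells co-expressing Gα16 and hTAAR1; dosing: one-point dosing at 3 µM (nominal); timing: 17-24 h seeding, 75 min 37 °C dye, 30 min RT; signal: kinetic Fluo-8 calcium fluorescence; read-out basis: % activation relative to PEA EC100 response; controls: DMSO and PEA EC100; replicates: n 1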

Sequence of Trace amine-associated receptor 1 (Homo sapiens) (Q96RJ0 whole entry, looked up): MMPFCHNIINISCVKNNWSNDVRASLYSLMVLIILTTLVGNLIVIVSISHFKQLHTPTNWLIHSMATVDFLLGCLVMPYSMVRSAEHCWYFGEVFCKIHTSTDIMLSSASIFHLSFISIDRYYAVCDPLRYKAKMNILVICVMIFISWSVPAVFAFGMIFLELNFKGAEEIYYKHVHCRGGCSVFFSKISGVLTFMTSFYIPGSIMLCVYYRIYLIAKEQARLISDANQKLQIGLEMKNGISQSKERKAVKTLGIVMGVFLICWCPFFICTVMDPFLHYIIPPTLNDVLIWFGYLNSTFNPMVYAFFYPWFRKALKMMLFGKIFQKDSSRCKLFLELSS

Row | SMILES | activation
1 | CCC(c1nnnn1Cc1ccco1)N(CCc1ccccc1)Cc1cc2cccc(C)c2[nH]c1=O (stereo not given) | 43.8% (active)
2 | COc1ccccc1Cc1c(-c2ccc(Cl)cc2)nc2c3ccccc3ccn12 | 0.7% (inactive)
3 | CCCCCc1c(-c2ccc(OC)c(OC)c2)ncn1CCc1ccccc1OC | 60.6% (active)
4 | COc1cccc(CNC(=O)c2nnn(CC(=O)Nc3cc(C)ccc3C)c2N)c1 | 2.69% (inactive)
5 | O=C(COC(=O)c1ncc(Cl)c(Cl)c1Cl)NNC(=O)c1ccccc1 | 4.83% (inactive)
6 | Cc1noc(C)c1COC(=O)Cn1c(C)nc2ccccc21 | 1.89% (inactive)
7 | CCOC(=O)C1=C(C(=O)OCC)C2N(Cc3ccc(C#N)cc3)c3ccccc3[C@@]23C[C@@H](C(=O)OC)N(S(=O)(=O)c2ccc(F)cc2)C3=N1 (stereo not given in full) | -0.08% (inactive)
8 | COc1cc(OC)cc(C(=O)N[C@H](C(=O)OCC(=O)NC(C)c2ccccc2)C(C)C)c1 (stereo not given in full) | 78.4% (active)
9 | COc1ccc2c(c1)SC(C)CC2=O (stereo not given) | 5.89% (inactive)
10 | CN(C)S(=O)(=O)c1cc(C(=O)Nc2ccn(C)n2)c(Cl)cc1Cl | 2.93% (inactive)
11 | O=C1N[C@@H](c2ccccc2)COC(=O)[C@H](Cc2ccc(F)cc2)C/C=C\C[C@@H]1CC(=O)N(CCO)Cc1ccccc1 | 18.8% (inactive)
12 | Cc1ccc(S(=O)(=O)n2nc(OC(=O)C(C)(C)C)cc2N)cc1 | 2.73% (inactive)
13 | COC(=O)[C@]12C[C@H](CC(=O)NCCC(C)C)C(=O)N(CCc3ccc(OC)c(OC)c3)C1=C[C@H](C(C)(C)C)O[C@@H]2C | -1.91% (inactive)
14 | N#CC1(NC(=O)COC(=O)CCN=C2NS(=O)(=O)c3ccccc32)CCCCC1 | 1.14% (inactive)
15 | CC(C)(C)Nc1c(N)c(=O)oc2ccccc12 | 9.39% (inactive)
16 | Nc1[nH]c(C(=O)c2ccccc2)c(-c2ccc(Cl)cc2Cl)c1C(=O)c1ccccc1 | 1.29% (inactive)
17 | Cc1ccc(NC(=O)CCN2CCc3ccccc3C2)cc1 | 88.5% (active)
18 | COc1ccc(CNCCCn2cnc3c(OCc4ccccc4)ncnc32)cc1 | 2.67% (inactive)
19 | Cc1ccc(NC(=O)Cn2c(C)csc2=O)cc1 | 0.43% (inactive)
20 | COCCCN(C(=O)CSCc1ccc(C)cc1)c1c(N)n(Cc2ccccc2)c(=O)[nH]c1=O | 0.76% (inactive)
21 | Cc1cc2nc3c(=O)n(Cc4ccccc4)c(=O)[nH]c3nc2cc1N | 53.8% (active)
22 | CCOc1ccc(Cl)cc1-c1cc(C(=O)NCc2cccs2)[nH]n1 | 0.34% (inactive)
23 | CN1C(=O)C(Br)(Br)CC1c1cccnc1 (stereo not given) | 0.34% (inactive)
24 | CCCCC(=O)NNC(=S)NC(=O)C(c1ccccc1)c1ccccc1 | 137% (active)
25 | Cc1ccc2c(c1)NCC(C(=O)NC1CCC(C)CC1)O2 (stereo not given) | -0.02% (inactive)
26 | CCOc1ccccc1C(=O)N1CCC[C@@H]1C(=O)N1CCC[C@H]1C(=O)NCc1ccccc1 | -0.21% (inactive)
27 | COc1ccc(C(=O)N2CCCCC2c2cc(C(=O)Nc3ccccc3)no2)cc1 (stereo not given) | -0.19% (inactive)
28 | CC(C)(C)NCc1cc(Br)ccc1OC1CCCC1 | 1.46% (inactive)

Row | SMILES | activation
29 | Oc1ccccc1CNc1ncc(Br)cc1Br | 4.29% (inactive)
30 | C[C@@H]1CN([C@@H](C)CO)S(=O)(=O)c2ccc(C#Cc3cccc(F)c3)cc2O[C@H]1CN(C)S(=O)(=O)c1cn(C)cn1 | 20.9% (inactive)
31 | CC(NC(=O)c1cc(-c2ccccc2)on1)c1ccccc1 (stereo not given) | 52% (active)
32 | NC(c1csc(NC(=O)Nc2cccc(C(F)(F)F)c2)n1)C1CCCCC1 (stereo not given) | 39% (active)
33 | Cc1ccc(C)c(CN2CCC(CNC(=O)Nc3ccc(C)c(F)c3)CC2)c1 | 2.76% (inactive)
34 | CCOc1ccc(/C=C(/NC(=O)c2ccccc2)C(=O)NCCC(=O)O)cc1 | 5.67% (inactive)
35 | CCCCSc1nc2c(c(=O)n1CC)SC(C)C2 (stereo not given) | 10% (inactive)
36 | COc1ccc(Cl)cc1C(=O)NNC(=O)c1nc2nc(C)cc(C)n2n1 | -0.4% (inactive)
37 | Cc1ccc(NC(=O)N2c3ccccc3SC2c2ccco2)c(C)c1 (stereo not given) | 1.34% (inactive)
38 | COc1ccc2c(c1)CCc1c(C(=O)N3CCc4ccccc4C3)noc1-2 | 13.8% (inactive)
39 | COc1ccc(C(CC(=O)N2CCN(c3ccccc3)CC2)c2c(O)cc(OC)cc2OC)cc1 (stereo not given) | 2.38% (inactive)
40 | O=C(O)C1C2C=CC(O2)C1C(=O)Nc1ccccn1 (stereo not given) | 2.36% (inactive)
41 | CN[C@H]1C[C@H]2c3[nH]c4c(-c5ccccc5)cccc4c3CCN2C(=O)[C@H]1[C@H](C)O | 4.95% (inactive)
42 | O=C(NCc1ccccc1)[C@H]1CCCN1C(=O)[C@H]1CCCN1C(=O)c1cc(F)cc(F)c1 | -0.16% (inactive)
43 | O=C(NC1CCCC1)C(c1ccc(Cl)cc1)N(C(=O)c1csnn1)C1CC1 (stereo not given) | 2.16% (inactive)
44 | O=[N+]([O-])c1ccccc1N/N=C1\CCc2ccccc21 | -0.37% (inactive)
45 | CC(=O)N1Cc2cc(C(=O)NCc3cccc(F)c3)nc(-c3cccc(C4=CCCC4)c3)c2[C@H]1CCO | 1.95% (inactive)
46 | Cc1ccc(NS(=O)(=O)c2ccc3c(c2)oc(=O)n3C)c(C)c1 | 3.17% (inactive)
47 | N#Cc1ccc(OCCCN2CCC(C(O)(c3ccccc3)c3ccccc3)CC2)c(F)c1 | 51% (active)
48 | CC/C(=C(/c1ccccc1)c1ccc(OCC[N+](C)(C)C)cc1)c1ccccc1 | 13.5% (inactive)
49 | Cc1ccc2cc(C)c(N3CCC(C)CC3)nc2c1 | 17.1% (inactive)
50 | COc1ccc(NC(=O)C(=O)NCC(c2ccco2)N2CCc3ccccc3C2)cc1 (stereo not given) | 62.3% (active)
51 | S=C(Nc1ccc(Br)cc1)NC1CCN(Cc2ccccc2)CC1 | 63% (active)
52 | COC(=O)[C@H](CC(C)C)NS(=O)(=O)c1c(F)cccc1F | 1.29% (inactive)
53 | O=C(COc1ccc(F)cc1Br)NCC1COc2ccccc2O1 (stereo not given) | -1.29% (inactive)
54 | COc1cc(/C=C2\SC(=O)NC2=O)ccc1OCc1ccc(Cl)nc1 | 0.37% (inactive)
55 | CC(C)c1ccc(NC(=O)Cn2ncc3ccccc32)cc1 | 1.09% (inactive)
